# From PubChem BioAssay
# This is a sample that favours compounds with a hit; in the whole collection about 2.4% have one here.
# PfM18AAP inh-1: PfM18AAP enzyme inhibition; recombinant PfM18AAP, H-Glu-NHMec fluorogenic cleavage; inhibition, % at 7.35 µM; hit rate 1.2% among 290,000;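 active = inhibition above the campaign mean inhibition over all tested compounds plus 3 SD, cut at about 28% in these data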;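 also: 0% = plate median of test compound wells and 100% = 2 mM ZnCl2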
# sPLA2-III inh: Inhibits HGIII-sPLA2 liposome hydrolysis, primary screen; Q9NZ20; QFRET BODIPY PC-A2 liposome hydrolysis, fluorescence; inhibition, % at 12.2 µM; hit rate 0.56% among 370,000; AID 743126;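 active = inhibition above mean plus 3 SD of compounds lying within the high and low control bounds, cut at about 19% in these data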;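 also: 0% = median of test compound wells and 100% = no enzyme DMSO wells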
# Target sequence (Q9NZ20 whole entry, looked up): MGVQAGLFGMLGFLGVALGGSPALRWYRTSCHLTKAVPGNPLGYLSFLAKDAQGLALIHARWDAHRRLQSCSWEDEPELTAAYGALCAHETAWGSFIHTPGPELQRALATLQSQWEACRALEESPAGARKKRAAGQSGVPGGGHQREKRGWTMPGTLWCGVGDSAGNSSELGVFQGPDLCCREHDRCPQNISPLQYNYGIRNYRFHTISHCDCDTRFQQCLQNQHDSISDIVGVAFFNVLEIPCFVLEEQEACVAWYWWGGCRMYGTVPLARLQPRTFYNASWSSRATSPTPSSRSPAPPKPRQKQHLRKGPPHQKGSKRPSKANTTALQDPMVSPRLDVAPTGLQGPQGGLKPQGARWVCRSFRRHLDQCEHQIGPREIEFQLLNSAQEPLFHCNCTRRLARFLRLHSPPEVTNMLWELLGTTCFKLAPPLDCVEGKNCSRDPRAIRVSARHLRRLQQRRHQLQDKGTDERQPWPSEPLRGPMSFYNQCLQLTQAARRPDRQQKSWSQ
# VIM-2 inhibitor: blocks Pseudomonas aeruginosa VIM-2 metallo-beta-lactamase; purified VIM-2, nitrocefin hydrolysis, epi-absorbance fluorescence; inhibition, % at 5.6 µM; hit rate 0.89% among 290,000; AID 1527;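 active = inhibition above the mean of all tested compounds plus 3 SD, cutoff set per screening run, cut at about 7.5% in these data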;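 also: red hydrolysis product quenches plate fluorescence so inhibitors raise well fluorescence; 0% = enzyme with DMSO and 100% = DMSO without enzyme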
# IMP-1 inhibitor: inhibitors of Pseudomonas aeruginosa IMP-1 metallo-beta-lactamase. purified IMP-1, nitrocefin hydrolysis, epi-absorbance fluorescence. inhibition, % at 5.6 µM. hit rate 0.45% among 290,000. AID 1556;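 active = inhibition above the mean plus 3 SD of all compounds in the same screening run, cut at about 4.5% in these data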;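 also: 0% = IMP-1 with DMSO and 100% = DMSO wells lacking enzyme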
#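 System: Purified recombinant IMP-1 metallo-beta-lactamase enzyme | Measured by: Fluorescence quenching readout, ex 480/em 530 nm | Replication: Singlicate | Incubation: 15 min preincubation plus 25 min reaction at 25 °C | Evaluation: Percent inhibition from optical density relative to buffer-blank wells | Benchmarks: DMSO with and without IMP-1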
# PfM18AAP inh-2: PfM18AAP inhibition, confirmation; recombinant PfM18AAP, H-Glu-NHMec fluorogenic cleavage; inhibition, % at 7.35 µM; AID 2170; shares compounds with PfM18AAP inh-1; hit rate 28% among 2,400;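 active = mean inhibition over replicate wells above the hit cutoff set for the earlier primary screen, cut at about 29% in these data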;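 also: 0% = median of test compound wells and 100% = 2 mM ZnCl2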
# CTSL1 counter: Cathepsin L (human) inhibition, confirmation. shares compounds with PfM18AAP inh-1. purified cathepsin L1, Z-Leu-Arg-MCA fluorescence. inhibition, % at 5.96 µM. AID 2178. 2,400 tested, under 10 active;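 active = average inhibition across replicates above the hit cutoff set in the earlier primary screen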;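 also: 0% = median of test compound wells and 100% = Z-Phe-Ala-diazomethylketone 1 µM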
# Starred values were filed as active, the others as inactive; / = no result shown.
SMILES,PfM18AAP inh-1,sPLA2-III inh,VIM-2 inhibitor,IMP-1 inhibitor,PfM18AAP inh-2,CTSL1 counter
CC/C(=N\Nc1ccnc2cc(Cl)ccc12)c1ccc(O)cc1,33.6*,0.2,0.8,-3.9,-27.1,1.7
O=C(NCCN1CCOCC1)NC1(C(F)(F)F)Oc2ccc(Cl)cc2O1 (centres undefined),87.0*,4.3,-1.4,-4.0,88.9*,-3.8
O=[N+]([O-])c1ccc(O)c(-c2nn[nH]n2)c1,19.5,-9.1,-3.8,-1.1,/,/
CC(C)(C)C(=O)NC1CCCCN(Cc2ccc(Cl)cc2)C1=O (centres undefined),/,1.9,/,/,/,/
Cc1c(O)ccc2c3c(c(=O)oc12)CCC(C)C3 (centres undefined),2.1,-30.7,0.3,-3.3,/,/
O=C(NC(=S)NC1CCS(=O)(=O)C1)c1ccccc1Br (centres undefined),5.7,-1.6,-1.5,-1.9,/,/
O=c1[nH]c(CSc2ncn[nH]2)nc2ccccc12,69.2*,-1.5,-1.4,-2.7,72.7*,5.2
C/C(=N\N1C(=O)CSC1=S)c1ccc(Br)cc1,50.2*,9.0,0.6,-3.2,10.2,5.1
COc1ccc(NC(=O)c2cnc(SC)nc2C)c(OC)c1,-6.9,7.8,-0.1,-1.1,/,/
O=C(NNc1nc2c(F)cccc2s1)c1ccccc1,42.9*,10.9,-5.9,-5.8,25.1,-2.1
Cc1cc(=S)[nH]c(=S)[nH]1,38.0*,4.2,-1.1,-1.9,-9.1,4.5
CCOC(=O)C1=C(O)/C(=C\c2ccc(O)c(OCC)c2)N=C1C,40.5*,-8.1,-1.6,-2.7,-41.4,2.1
Cc1c(NC(=O)C2CCCN(S(=O)(=O)c3ccc(Cl)s3)C2)c(=O)n(-c2ccccc2)n1C (centres undefined),/,14.8,/,/,/,/
C/C(=N\Nc1ncc(Cl)cc1Cl)c1ccc(N2CCOCC2)cc1,52.1*,7.8,0.4,-0.8,5.3,0.7
C=CCN1C(=O)[C@H](CC(=O)NCCCC)[C@@]2(C(=O)OCC)CCCC=C12,/,-2.4,/,/,/,/
O=C(CCc1ccc(O)c(O)c1)N/N=C/c1ccc2c(c1)OCO2,79.4*,-5.7,5.5,-0.4,50.3*,4.0
Cc1ccc(S(=O)(=O)N2c3ccccc3C[C@H]2CC=C(c2ccccc2)c2ccccc2)cc1,/,-0.9,/,/,/,/
O=C(O)CCN1C(=O)c2ccc(NC(=O)COc3ccccc3)cc2C1=O,2.8,12.4,-1.6,-1.7,/,/
O=C(NC1CCCCC1)C(c1ccncc1)N(Cc1ccc2c(c1)OCO2)C(=O)C(F)(F)F (centres undefined),41.1*,-5.6,-1.2,-2.9,16.2,9.0
CC(C)NC(=S)NNc1nc2ccccc2s1,40.8*,10.6,-0.8,-2.4,34.4*,0.8
N#Cc1c2n(c(=S)n(-c3ccccc3[N+](=O)[O-])c1=O)CCCCC2,34.9*,-5.0,1.8,0.8,-44.6,-4.7
CCOc1cc(/C=C2\SC(N)=NC2=O)ccc1O,38.2*,-1.4,-1.5,-2.9,-15.8,0.1
O=C(/C=C1\SC(=O)NC1=O)Nc1ccc(F)cc1,35.7*,-2.0,-1.5,-2.6,-55.6,7.1
Cc1ccc(-c2cc(-c3nnc4sc(COc5ccccc5)nn34)[nH]n2)cc1,/,2.6,/,/,/,/
O=C(NNc1nc2ccc(F)cc2s1)c1cccc(F)c1,21.9,1.6,-6.0,-3.9,/,/
SMILES,PfM18AAP inh-1,sPLA2-III inh,VIM-2 inhibitor,IMP-1 inhibitor,PfM18AAP inh-2,CTSL1 counter
COc1ccc(CN2C[C@@H](CO)O[C@@H](n3cnc4c(N5CCN(CCO)CC5)ncnc43)C2)cc1,/,12.6,/,/,/,/
Cc1c(C(=O)NCc2ccc(C(F)(F)F)cc2)sc(=O)n1Cc1ccc(S(=O)(=O)N(C)C)cc1,/,-18.1,/,/,/,/
O=C1CC(c2ccco2)CC(O)=C1C=Nc1cc(Cl)ccc1O (centres undefined),33.2*,10.0,-3.2,-2.2,-10.3,0.2
O=C(NCc1ccc(F)cc1F)[C@@H]1CCCN1C(=O)[C@@H]1CCCN1C(=O)c1cccc2ccccc12,/,11.8,/,/,/,/
COc1ncnc2c1ncn2CCCNCc1ccc(C)o1,/,3.3,/,/,/,/
Fc1ccc(-c2n[nH]c(=S)n2CC2CCCO2)cc1 (centres undefined),13.1,1.9,6.9,-2.2,/,/
CCc1cc(=O)oc2cc(OC(C)C(=O)NCCCn3ccnc3)ccc12 (centres undefined),2.5,3.1,-0.3,-1.2,/,/
O=C1C=C(Nc2ccc(O)cc2)CC(c2ccco2)C1 (centres undefined),42.2*,7.0,-0.4,-4.4,-24.7,-1.3
COc1ccc(NC(=S)NNc2ccc([N+](=O)[O-])cc2S(=O)(=O)Nc2ccc(C)cc2C)cc1,39.4*,-3.5,-4.8,-4.1,31.9*,2.5
COc1cc(-c2nn3c(-c4ccccn4)nnc3s2)cc(OC)c1OC,-6.5,/,3.0,-2.5,/,/
